Source: ChEMBL document CHEMBL3397031, “Synthesis and structure-activity relationships of pyridinyl-1H-1,2,3-triazolyldihydroisoxazoles as potent inhibitors of tubulin polymerization” (Eur J Med Chem, 2015)
Active and inactive are the calls of the source. The calls are words filed in the database; no cut-off is given here.

Key:
[1] = test system: A549; assay: Cytotoxicity against human A549 cells after 48 hrs by MTT assay; format: functional, cell-based; settings: A549, 48 h
Procedure, shortened: (§1)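 A549, HeLa and MCF7 cells were grown in DMEM with 10% FBS, and DU145 in MEM with non-essential amino acids, pyruvate, insulin and 10% FBS. Cells were plated 24 h before dosing, then exposed continuously for 48 h at 1, 10, 25 and 100 µM in triplicate wells. MTT was added for 60 min, dissolved in DMSO and read at 560 nm. IC50 was taken from dose-response curves against control, as mean ± SD of three independent experiments.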

[2] = test system: DU-145; assay: Cytotoxicity against human DU145 cells after 48 hrs by MTT assay; format: functional, cell-based; settings: DU-145, 48 h; procedure, shortened: as §1
[3] = test system: HeLa; assay: Cytotoxicity against human HeLa cells after 48 hrs by MTT assay; format: functional, cell-based; procedure, shortened: as §1
[4] = test system: MCF7; assay: Cytotoxicity against human MCF7 cells after 48 hrs by MTT assay; format: functional, cell-based; settings: MCF7, 48 h; procedure, shortened: as §1
[5] = target: Tubulin (Bos taurus) (UniProt Q6B856+Q862L2+Q862F3); settings: at 10 µM
[6] = target: Tubulin (Bos taurus, UniProt Q6B856+Q862L2+Q862F3); assay: Inhibition of bovine brain tubulin polymerization measured for 1 hr by fluorescence assay
[7] = test system: HeLa; assay: Cell cycle arrest in human HeLa cells assessed as accumulation at G2/M phase at 10 uM after 24 hrs by FACS analysis (reference value: 26.75%); format: functional
[8] = test system: HeLa; assay: Cell cycle arrest in human HeLa cells assessed as disruption of microtubule organization at 10 uM after 24 hrs by DAPI staining-based immunohistochemistry relative to control; format: functional
Procedure, shortened: (§2)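 HeLa cells were grown on coverslips and treated 24 h at 10 µM. They were fixed in 3.5% formaldehyde/PBS pH 7.4 for 10 min, permeabilized with 0.5% Triton X-100/0.05% Tween-20 and blocked in 2% BSA. Staining used anti-tubulin (1:200, 4 h, room temperature) then FITC anti-mouse (1:500, 1 h). Cells were mounted with DAPI and imaged by confocal microscopy.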

[9] = test system: HeLa; assay: Cell cycle arrest in human HeLa cells assessed as planar arrangement of chromosomes with distinct microtubule organization centres at 10 uM after 24 hrs by DAPI staining-based immunohistochemistry relative to control; format: functional; procedure, shortened: as §2
[10] = test system: HeLa; assay: Cell cycle arrest at G2/M phase in human HeLa cells assessed as increase in cyclin B1 expression at 10 uM after 24 hrs by immunoblot analysis relative to control; format: functional, cell-based
[11] = test system: HeLa; assay: Cell cycle arrest at G2/M phase in human HeLa cells assessed as increase in soluble form of tubulin at 10 uM after 24 hrs by immunoblot analysis relative to control; format: functional, cell-based
Procedure, shortened: (§3)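 HeLa cells seeded at 1×10^5 per well in complete growth medium and treated 24 h (test compounds 10 µM; nocodazole 2 µM as positive control; DMSO controls). Soluble tubulin was taken by 3 min permeabilization at 30 °C in PIPES-KOH pH 6.8/0.2% Triton X-100/glycerol buffer, and insoluble pellet fraction in Laemmli buffer. Equal volumes were run on SDS-10% PAGE and probed with mouse anti-α-tubulin, with HRP secondary and ECL detection.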

[12] = test system: HeLa; assay: Cell cycle arrest at G2/M phase in human HeLa cells assessed as reduction in polymerized form of tubulin at 10 uM after 24 hrs by immunoblot analysis relative to control; format: functional, cell-based; procedure, shortened: as §3
[13] = test system: HeLa; assay: Cell cycle arrest at G2/M phase in human HeLa cells assessed as increase in cyclin B1 expression at 2 uM after 24 hrs by immunoblot analysis relative to control; format: functional, cell-based
[14] = test system: HeLa; assay: Cell cycle arrest at G2/M phase in human HeLa cells assessed as soluble form of tubulin at 2 uM after 24 hrs by immunoblot analysis relative to control; format: functional, cell-based; procedure, shortened: as §3

inhibition [5]	IC50 [6]	SMILES	IC50 [1]	IC50 [2]	IC50 [3]	IC50 [4]	Activity [7]	Activity [8]	Activity [9]	Activity [10]	Activity [11]	Activity [12]	Activity [13]	Activity [14]
59%		COc1cc(-c2cc(COCc3cn(Cc4cc(-c5ccc(C)cc5)cnc4Cl)nn3)on2)cc(OC)c1OC	30.6 µM	37.3 µM	35.3 µM	58.4 µM								
		COc1cc2c(c(OC)c1OC)-c1ccc(OC)c(=O)cc1[C@@H](NC(C)=O)CC2 [COLCHICINE]	0.12 µM	0.69 µM	0.54 µM	0.07 µM								
24%		COc1cc(COCc2cn(Cc3cc(C)cnc3Cl)nn2)cc(OC)c1OC	41.9 µM	34.8 µM	264 µM	67.4 µM								
51%		COc1cc(C2=NOC(COCc3cn(Cc4cc(-c5ccc(F)cc5)cnc4Cl)nn3)C2)cc(OC)c1OC (stereo not given)	25.2 µM	32.8 µM	27.2 µM	45.7 µM								
19%		COc1cc(-c2cc(COCc3cn(Cc4cc(C)cnc4N4CCOCC4)nn3)on2)cc(OC)c1OC	39.5 µM	54.7 µM	128 µM	195 µM								
35%		COc1cc(COCc2cn(Cc3cc(-c4ccc(C)cc4)cnc3Cl)nn2)cc(OC)c1OC	150 µM	37 µM	28.6 µM	146 µM								
27%		COc1cc(C2=NOC(COCc3cn(Cc4cc(C)cnc4N4CCOCC4)nn3)C2)cc(OC)c1OC (stereo not given)	45.4 µM	138 µM	37.3 µM	146 µM								
22%		COc1cc(-c2cc(COCc3cn(Cc4cc(C)cnc4Cl)nn3)on2)cc(OC)c1OC	256 µM	39.8 µM	57.7 µM	194 µM								
15%		COc1cc(-c2cc(COCc3cn(Cc4cc(-c5ccc(C)cc5)cnc4N4CCSCC4)nn3)on2)cc(OC)c1OC	61 µM	94.3 µM	52.6 µM	64.8 µM								
41%		COc1cc(COCc2cn(Cc3cc(-c4ccc(F)cc4)cnc3Cl)nn2)cc(OC)c1OC	50.6 µM	38.8 µM	49.6 µM	96.6 µM								
50%		COc1cc(C2=NOC(COCc3cn(Cc4cc(-c5ccccc5)cnc4N4CCSCC4)nn3)C2)cc(OC)c1OC (stereo not given)	31.5 µM	34.5 µM	29.2 µM	45 µM								
69%	8.1 µM	COc1cc(C2=NOC(COCc3cn(Cc4cc(-c5ccc(C)cc5)cnc4Cl)nn3)C2)cc(OC)c1OC (stereo not given)	11.5 µM	13.1 µM	9.7 µM	12.9 µM	78.85%	Active	Active	Active	Active	Active		
18%		COc1cc(COCc2cn(Cc3cc(-c4ccccc4)cnc3Cl)nn2)cc(OC)c1OC	62.6 µM	45.5 µM	41.9 µM	86.7 µM								
21%		COc1cc(COCc2cn(Cc3cc(-c4ccc(C)cc4)cnc3N3CCSCC3)nn2)cc(OC)c1OC	33.9 µM	41.9 µM	352 µM	67.8 µM								
46%		COc1cc(C2=NOC(COCc3cn(Cc4cc(-c5ccccc5)cnc4N4CCOCC4)nn3)C2)cc(OC)c1OC (stereo not given)	39.2 µM	44.8 µM	42.6 µM	68.8 µM								
11%		COc1cc(-c2cc(COCc3cn(Cc4cc(-c5ccccc5)cnc4N4CCSCC4)nn3)on2)cc(OC)c1OC	52.6 µM	210 µM	175 µM	213 µM								

inhibition [5]	IC50 [6]	SMILES	IC50 [1]	IC50 [2]	IC50 [3]	IC50 [4]	Activity [7]	Activity [8]	Activity [9]	Activity [10]	Activity [11]	Activity [12]	Activity [13]	Activity [14]
72%	6.8 µM	COc1cc(C2=NOC(COCc3cn(Cc4cc(-c5ccccc5)cnc4Cl)nn3)C2)cc(OC)c1OC (stereo not given)	8.6 µM	11.4 µM	7.3 µM	14.6 µM	87.79%	Active	Active	Active	Active	Active		
48%		COc1cc(COCc2cn(Cc3cc(-c4ccc(C)cc4)cnc3N3CCOCC3)nn2)cc(OC)c1OC	38.5 µM	34.8 µM	35.8 µM	51.7 µM								
64%		COc1cc(-c2cc(COCc3cn(Cc4cc(-c5ccc(C)cc5)cnc4N4CCOCC4)nn3)on2)cc(OC)c1OC	45.3 µM	52.1 µM	36.1 µM	73.4 µM								
		COC(=O)Nc1nc2cc(C(=O)c3cccs3)ccc2[nH]1											Active	Active
27%		COc1cc(-c2cc(COCc3cn(Cc4cc(-c5ccccc5)cnc4N4CCOCC4)nn3)on2)cc(OC)c1OC	39.2 µM	54 µM	39.4 µM	63.4 µM								
22%		COc1cc(C2=NOC(COCc3cn(Cc4cc(-c5ccc(C)cc5)cnc4N4CCSCC4)nn3)C2)cc(OC)c1OC (stereo not given)	43.2 µM	87.3 µM	39.2 µM	71.1 µM								
16%		COc1cc(COCc2cn(Cc3cc(-c4ccccc4)cnc3N3CCOCC3)nn2)cc(OC)c1OC	84 µM	70.3 µM	85.1 µM	97.6 µM								
53%		COc1cc(C2=NOC(COCc3cn(Cc4cc(C)cnc4Cl)nn3)C2)cc(OC)c1OC (stereo not given)	37.7 µM	58.9 µM	50.5 µM	85.5 µM								
45%		COc1cc(COCc2cn(Cc3cc(C)cnc3N3CCOCC3)nn2)cc(OC)c1OC	64.9 µM	66.7 µM	35.6 µM	48.5 µM								
38%		COc1cc(C2=NOC(COCc3cn(Cc4cc(C)cnc4N4CCSCC4)nn3)C2)cc(OC)c1OC (stereo not given)	45.6 µM	29.4 µM	41 µM	45.1 µM								
39%		COc1cc(COCc2cn(Cc3cc(-c4ccccc4)cnc3N3CCSCC3)nn2)cc(OC)c1OC	45.2 µM	48.9 µM	31.5 µM	59 µM								
16%		COc1cc(-c2cc(COCc3cn(Cc4cc(-c5ccccc5)cnc4Cl)nn3)on2)cc(OC)c1OC	112 µM	78.5 µM	43.1 µM	68.5 µM								
46%		COc1cc(-c2cc(COCc3cn(Cc4cc(-c5ccc(F)cc5)cnc4Cl)nn3)on2)cc(OC)c1OC	40.6 µM	31.9 µM	37.3 µM	76.4 µM								
27%		COc1cc(COCc2cn(Cc3cc(C)cnc3N3CCSCC3)nn2)cc(OC)c1OC	71.5 µM	48.6 µM	61.8 µM	82.1 µM								
27%		COc1cc(C2=NOC(COCc3cn(Cc4cc(-c5ccc(C)cc5)cnc4N4CCOCC4)nn3)C2)cc(OC)c1OC (stereo not given)	39.6 µM	49.7 µM	38.7 µM	59.6 µM								
32%		COc1cc(-c2cc(COCc3cn(Cc4cc(C)cnc4N4CCSCC4)nn3)on2)cc(OC)c1OC	40 µM	73.9 µM	53.4 µM	82.9 µM								
